Bioassay records: PubChem, The Scripps Research Institute Molecular Screening Center
In the library only some 4.6% were active in any assay of this set; here they are far more common.
CHO parental Ca: ATP-evoked calcium signal inhibitors, parental CHO, primary screen, counter-screen for OX1R antagonist project, cell-based, fluorescence, Fluo-8 calcium dye; parental CHO-K1, ATP-induced calcium, Fluo-8 fluorescence; inhibition, % at 5.6 µM; 0.63% of 330,000 active; AID 463079, 2010;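 active means inhibition above that plate's mean sample inhibition plus 3 SD, cut at about 26% in these data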;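 further: 0% = ATP-challenged DMSO wells and 100% = DMSO wells without ATP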
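Material: Parental CHO cells | Reagent: ATP | Compound dosing: Single nominal dose of 5.6 µM per compound | Detection: Intracellular calcium via Fluo-8 no-wash fluorescent dye | Read-out: % inhibition of ATP-induced calcium mobilization | Benchmarks: Low control ATP plus DMSO, high control DMSO only | Replicates: Singlicate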
GPR7 antag: GPR7 receptor antagonists, primary screen, cell-based, fluorescence, single concentration; inhibition, % at 4.4 µM; GPR7-expressing cells, fluorescence antagonist assay; 1.1% of 290,000 active; AID 1861, 2009; in the data active means inhibition above about 16%, passing the limit was not always enough;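 further: cells stimulated with the agonist NPW; 0% = agonist with vehicle and 100% = vehicle without agonist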
Target sequence (P48145 whole entry, looked up): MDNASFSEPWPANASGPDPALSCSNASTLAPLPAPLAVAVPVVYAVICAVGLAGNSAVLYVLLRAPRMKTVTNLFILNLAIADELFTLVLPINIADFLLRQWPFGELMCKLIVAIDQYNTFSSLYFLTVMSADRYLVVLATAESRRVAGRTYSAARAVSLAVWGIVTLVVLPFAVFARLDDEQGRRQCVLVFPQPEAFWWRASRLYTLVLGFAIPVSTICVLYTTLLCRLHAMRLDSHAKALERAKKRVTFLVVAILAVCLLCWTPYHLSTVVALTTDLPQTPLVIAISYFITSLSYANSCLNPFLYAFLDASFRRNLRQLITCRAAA
TAAR1 antag: human TAAR1 antagonists, primary screen, Fluo-8 calcium fluorescence, CHO RD-HGA16 cells; inhibition, % at 3 µM; 1.5% of 360,000 active; antagonist;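 active means inhibition above a per-plate cutoff, the mean inhibition of test compounds on that plate plus 3 SD, cut at about 49% in these data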;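 further: 0% = DMSO plus EC80 beta-PEA response and 100% = DMSO alone without agonist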
Target sequence (Q96RJ0 whole entry, looked up): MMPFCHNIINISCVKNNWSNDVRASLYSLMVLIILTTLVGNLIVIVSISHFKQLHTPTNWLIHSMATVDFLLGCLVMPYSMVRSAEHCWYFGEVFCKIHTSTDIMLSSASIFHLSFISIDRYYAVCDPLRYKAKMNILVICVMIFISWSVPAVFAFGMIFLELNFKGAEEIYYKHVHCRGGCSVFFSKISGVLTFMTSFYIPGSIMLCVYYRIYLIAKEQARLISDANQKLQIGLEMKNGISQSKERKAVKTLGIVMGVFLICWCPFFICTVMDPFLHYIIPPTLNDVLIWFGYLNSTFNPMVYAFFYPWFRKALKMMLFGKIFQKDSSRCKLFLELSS
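Material: RD-HGA16 CHO cells with stable hTAAR1 and Gα16; Dosing: single nominal final test compound concentration of 3 µM; Schedule: seeding 17-24 h prior, 75-min 37 °C, 30-min RT dye loading; Detection: kinetic Fluo-8 calcium fluorescence measurement; Measure: % inhibition from peak post-agonist over basal fluorescence ratio; Benchmarks: vehicle and agonist controls.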
OX1R antag-1: OX1R (HCRTR1) antagonists, primary screen, fluorescence, CHO/OX1R cells, Fluo-8 calcium, orexin A | Orexin/Hypocretin receptor type 1 (Homo sapiens), O43613 | inhibition, % at 5 µM | Fluo-8 calcium fluorescence | 0.43% of 330,000 active;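 active means inhibition above its plate's threshold, mean inhibition of all tested compounds on the plate plus 3 SD, cut at about 37% in these data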;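 further: 0% = orexin A challenge wells and 100% = SB-334867-A antagonist wells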
TAAR1 ag: human TAAR1 agonists, primary screen, Fluo-8 calcium fluorescence, CHO RD-HGA16 cells; Trace amine-associated receptor 1 (Homo sapiens), Q96RJ0; vehicle wells 0%, saturating PEA agonist 100%; activation, % at 3 µM; 0.99% of 360,000 active;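 active means activation above the mean activation of all test compounds in the run plus 3 SD, cut at about 38% in these data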
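System: CHO-derived RD-HGA16 cells with stable Gα16 and human TAAR1. Times: 17-24 h plating, Fluo-8 75 min 37 °C, 30 min RT. Measured by: calcium-sensitive Fluo-8 signal, excitation 470-495, emission 515-575 nm. Read-out basis: % activation relative to PEA EC100 response. Control set: DMSO and PEA EC100. Repeats: no replicates (n 1).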
OX1R antag-2: antagonists of human orexin 1 receptor (OX1R); Orexin/Hypocretin receptor type 1 (Homo sapiens), O43613; OX1R-expressing cells, FRET antagonist read-out; inhibition, % at 6.6 µM; 1.8% of 330,000 active; in the data active means inhibition mostly above about 38%, no sharp cut-off; inactive means mostly below about 40%;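 further: 0% = agonist challenge alone and 100% = reference antagonist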
Numbers without * were called inactive.

Results for Cc1ccc(CN2CCC(C)(Oc3cccc(Cl)c3)C2)cc1 (centres undefined) ?
TAAR1 antag: -22; TAAR1 ag: 7

Results for COc1ccc(CCN=C(N)C(C)c2ccccc2)cc1OC (centres undefined) ?
CHO parental Ca: -8; GPR7 antag: -7; TAAR1 antag: -23; OX1R antag-1: -10; TAAR1 ag: 4; OX1R antag-2: 9

How did Cc1[nH]c2ccccc2c1SCCNC(=O)c1ccc(Br)o1 do in these assays?
CHO parental Ca: -25; GPR7 antag: 7; TAAR1 antag: 27; OX1R antag-1: 24; TAAR1 ag: 3; OX1R antag-2: 66*

How did Cc1c(C(c2ccc(N(C)C)cc2)c2c(C)n(C)n(-c3ccccc3)c2=O)c(=O)n(-c2ccccc2)n1C do in these assays?
CHO parental Ca: -5; GPR7 antag: -11; TAAR1 antag: -7; OX1R antag-1: -12; TAAR1 ag: 2; OX1R antag-2: 71*

What do the screens show for `CCOC(=O)c1sc(NC(=O)c2ccc(S(=O)(=O)N(C)C)cc2)nc1C`?
CHO parental Ca: -5; GPR7 antag: 1; TAAR1 antag: 1; OX1R antag-1: 0; TAAR1 ag: 4; OX1R antag-2: 20

How did NC(=S)c1csc(CCNC(=O)c2ccccc2)n1 do in these assays?
TAAR1 antag: -7; TAAR1 ag: 2

How did N#Cc1cc(NC2CCCC2)c([N+](=O)[O-])cc1C#N do in these assays?
CHO parental Ca: -11; GPR7 antag: -14; TAAR1 antag: -24; OX1R antag-1: -23; TAAR1 ag: 1; OX1R antag-2: 45

What do the screens show for `COc1ccccc1NC(=O)c1ccccc1-c1nc(-c2ccccc2OC)no1`?
CHO parental Ca: -20; GPR7 antag: -2; TAAR1 antag: 51*; OX1R antag-1: 10; TAAR1 ag: 16; OX1R antag-2: 55*

How did Cc1c(-c2ccc(OCCN3CCOCC3)cc2)c(=O)oc2ccc3ccccc3c12 do in these assays?
TAAR1 antag: -3; TAAR1 ag: 4

How did COCc1c(C(=O)NCC2COc3ccccc3O2)oc2ccccc12 (centres undefined) do in these assays?
CHO parental Ca: -26; TAAR1 antag: -7; OX1R antag-1: 7; TAAR1 ag: -1; OX1R antag-2: 68*

What do the screens show for `COC(=O)[C@]1(Cc2ccccc2)N[C@H](c2ccc(-c3cccc(Cl)c3)cc2)[C@@H]2C(=O)N(C)C(=O)[C@@H]21`?
CHO parental Ca: -13; TAAR1 antag: 5; OX1R antag-1: -19; TAAR1 ag: 5; OX1R antag-2: 21

What do the screens show for `COc1ccccc1NC(=O)c1c(Nc2ccccc2F)sc(C(=O)Nc2cccc(Cl)c2)c1N`?
CHO parental Ca: 42*; GPR7 antag: 10; TAAR1 antag: 19; OX1R antag-1: 37; TAAR1 ag: 16; OX1R antag-2: 16

What do the screens show for `Cc1cc(NC(=O)c2cccnc2Cl)ccc1NC(=O)c1cc2ccccc2o1`?
CHO parental Ca: -17; GPR7 antag: -3; TAAR1 antag: 24; OX1R antag-1: -22; TAAR1 ag: 40*; OX1R antag-2: 2

Results for Cc1nc2ccc(NC(=O)c3ccc(Cl)c(S(=O)(=O)N(C)c4ccccc4)c3)cc2s1 ?
CHO parental Ca: 41*; GPR7 antag: 1; TAAR1 antag: 51*; OX1R antag-1: 28; TAAR1 ag: 13; OX1R antag-2: 50

What do the screens show for `O=C(COC(=O)c1ccc(O)cc1)Nc1cc(S(=O)(=O)N2CCOCC2)ccc1N1CCOCC1`?
TAAR1 antag: 13; TAAR1 ag: 7

Results for Oc1ccc2ccccc2c1C=Nc1ccc(N2CCOCC2)cc1 ?
CHO parental Ca: -5; GPR7 antag: -5; TAAR1 antag: 25; OX1R antag-1: 5; TAAR1 ag: 21; OX1R antag-2: 51*

Results for Brc1ccc(NCc2cccc3ccccc23)nc1 ?
CHO parental Ca: -14; GPR7 antag: -6; TAAR1 antag: 19; OX1R antag-1: -27; TAAR1 ag: 6; OX1R antag-2: 11

What do the screens show for `COc1ccc(C(=O)c2ccc([N+](=O)[O-])cc2)cc1S(=O)(=O)N1CCC(C(=O)O)CC1`?
CHO parental Ca: -4; GPR7 antag: -6; TAAR1 antag: -12; OX1R antag-1: -14; TAAR1 ag: 1; OX1R antag-2: 53*

How did O=C(NCCNC(=O)c1cc(OCC(F)(F)F)ccc1OCC(F)(F)F)Nc1cccc(C(F)(F)F)c1 do in these assays?
CHO parental Ca: 7; GPR7 antag: 21*; TAAR1 antag: 2; OX1R antag-1: -17; TAAR1 ag: 23; OX1R antag-2: 1

Results for COc1ccc(NC(=O)N[C@H]2CC[C@@H](CC(=O)NC3CCC3)O[C@@H]2CO)cc1 ?
TAAR1 antag: -11; TAAR1 ag: 1

Results for COc1ccccc1C(=O)NCCC(=O)NCCC12CC3CC(CC(C3)C1)C2 ?
CHO parental Ca: -20; GPR7 antag: -12; TAAR1 antag: -25; OX1R antag-1: -21; TAAR1 ag: -4; OX1R antag-2: 9

How did COc1ccc(-c2cc(C(=O)NCc3cccc(C(F)(F)F)c3)[nH]n2)c(C)c1 do in these assays?
TAAR1 antag: 1; TAAR1 ag: -1

Results for CCNC(=O)C(=O)NCCc1ccc(Cl)cc1 ?
CHO parental Ca: -2; GPR7 antag: -3; TAAR1 antag: 12; OX1R antag-1: 10; TAAR1 ag: 7; OX1R antag-2: 10

What do the screens show for `O=C(C1CCC(CNS(=O)(=O)c2cccc3nsnc23)CC1)N1CC=C(c2ccccc2)CC1` (centres undefined)?
CHO parental Ca: 19; GPR7 antag: -7; TAAR1 antag: -18; OX1R antag-1: -11; TAAR1 ag: -1; OX1R antag-2: 15

Results for Cc1ccccc1CS(=O)(=O)c1cn(CC(=O)N2CCOCC2)c2ccccc12 ?
CHO parental Ca: -10; GPR7 antag: -20; TAAR1 antag: 15; OX1R antag-1: -2; TAAR1 ag: 4; OX1R antag-2: 14

Results for Cn1ncc2c(NCCc3ccccc3)nc(Cl)nc21 ?
TAAR1 antag: 43; TAAR1 ag: 38*

How did O=C1N=C(N2CCOCC2)SC1=Cc1ccco1 do in these assays?
TAAR1 antag: 14; TAAR1 ag: 1
